Test results taken from the array DNA melting data of Ke et al. (doi:10.1101/2024.01.08.574731).

Tests used:
[1] = melting temperature; fluorescence melt of hairpins on a sequencing array, two-state fit, raised by 9.35 °C to match UV melts; conditions: sodium 0.088 M
In short: (§1)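 To match UV melts, fitted temperatures were raised by 9.35 °C. These fits were bootstrapped two-state models that gave melting temperature and folding enthalpy, combined by inverse variance over four replicates. The input was normalised Cy3 fluorescence of library hairpins with annealed Cy3 and quencher oligos on a sequenced MiSeq flow cell, imaged in 50 mM Na-HEPES pH 8.0, 25 mM NaCl in 2.5 °C steps up to 60 °C.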

[2] = folding enthalpy; higher = less favourable; fluorescence melt of hairpins on a sequencing array, two-state fit; conditions: sodium 0.088 M
In short: as §1

Sequence	Tm [1] [°C]	folding enthalpy [2] [kcal/mol]
GGCACTGGAAACAGCGCC (((.(((....))).)))	54	-46.1
GCATTGCGAAAGCATAGC ((..(((....)))..))	48.8	-19
GAGTACGAAAGTATGCTC ((((((....)))..)))	31.5	-20.8
GCGGAGACCGC ((((...))))	53.2	-24.4
GCGTATGCACGC ((((....))))	54.3	-13.3
GGTGCGTCGAAAGACACC (((..(((....))))))	37.1	-13
GAGCGCCGAAAGGCACTC (((.(((....))).)))	56.4	-20.2
GGTCGTGGAAACGCGACC (((((.(....).)))))	60	-50.9
GAAGTGGGAAACCACTTC (((((((....)))))))	59.9	-45.4
GCGCCCGGAAACGAGCGC ((((.((....)).))))	60	-38.9
GATCCGAGTCCGGATC ((((((....))))))	56	-40.2
TACCAGAAATGGTA (((((....)))))	37.5	-13.3
GTGCACGGAAACGCACAC (((..((....))..)))	38.5	-19.9
GATCACAGGTGTGATC ((((((....))))))	59.9	-36.4
GTACTCGGAAACGAGCAC ((.((((....)))).))	48.6	-19.3
GTCGACGAAAGTCAGGAC ((((((....)))..)))	41.7	-17.6
GTTGCGGGAAACCACAAC ((((.((....)).))))	46.1	-38.2
GAGCTTGGAAACAAGCCC (.(((((....))))).)	42.8	-13.2
GAAGACGAAAGTCTTTTC ((((((....)))..)))	47.1	-13.4
GATTGACGAAAGTCATC (((.(((....))))))	38.9	-12.7
GATCGAAGTATCGATC ((((((....))))))	50.9	-31.7
GATCGCACGAGCGATC ((((((....))))))	68.4	-31.7
GTCCTCGAAAGAGTCGAC ((((((....)))..)))	32.3	-12.3

Sequence	Tm [1] [°C]	folding enthalpy [2] [kcal/mol]
GTACGCGAAAGCGGGTAC ((((((....)))..)))	38.7	-10.6
GCTGCGCGAAAGCGAGGC ((..(((....)))..))	60.6	-20.3
GTGCCATCGAAAGATCAC (((..(((....))))))	38.4	-5.32
GAGCGAGGAAACCCGCTC (((((.(....).)))))	54.7	-32.5
GGACATCCGAAAGGATCC (((..(((....))))))	29.3	-12.6
GCAATCGGAAACGATTGC (((((((....)))))))	69.2	-41.9
GAGTGGGGAAACTCACTC (((((.(....).)))))	49.2	-40.9
GTGCGTGGAAACGTGCAC ((((..(....)..))))	50.8	-25.3
GACCTTGGAAACAAAGTC (((.(((....))).)))	26	-20.3
CGTACCGGAAACGGACG (((.(((....))))))	45.7	-21.2
GCCCGGCGAAAGCCGCGC ((.((((....)))).))	60.1	-17.4
GATCTTGGGAAAGATC ((((((....))))))	49.1	-33.3
GCGGGAACCCGC ((((....))))	67.8	-26
GAAGGCGAAAGCCTTTTC ((((((....)))..)))	51.3	-11.1
GCTGGCGAAAGCCCAAGC ((((((....)))..)))	50	-15.3
GATCTAAAGTAGATC ((((((...))))))	37.1	-22.2
GATCTTTTTTAAGATC ((((((....))))))	45.2	-35.2
GCAGCGCGAAAGCTCTGC ((((.((....)).))))	62	-31.9
GATCGTATGAACGATC ((((((....))))))	53.6	-31
GTATGCGAAAGCAGTAC ((((((....))).)))	39.5	-17.7
GATCCTATCAGGATC ((((((...))))))	57.2	-35.7
GCAAGGCGAAAGCCTAGC ((.((((....)))).))	61.7	-18.4
GATCGTACGGACGATC ((((((....))))))	54.4	-45.6

Sequence	Tm [1] [°C]	folding enthalpy [2] [kcal/mol]
GATCAGTCTACTGATC ((((((....))))))	54.2	-49.8
GCTGGGTCGAAAGACAGC (((..(((....))))))	46	-19.9
GAACCACGAAAGTGTTC (((.(((....))))))	43.9	-13.8
GTGACGCGAAAGCGACAC (((.(((....))).)))	69.3	-33.9
GGCATTGGAAACAATGTC (.(((((....))))).)	48.1	-31.9
GCTCGGCGAAAGCCAAGC (((.(((....))).)))	52.4	-35.8
GGACACCGAAAGGTATCC (((.(((....))).)))	47.5	-30.4
GTCACAGGAAACTGTGGC (.(((((....))))).)	52.5	-32.8
GCTGGGCGAAAGCTTAGC (((..((....))..)))	50.5	-23
GATCTGGTGACAGATC ((((((....))))))	56.4	-40.8
CGTCCGGAAACGGTTACG ((((((....)))..)))	39.3	-13.9
GGTTCCGAAAGGAACACC ((((((....)))..)))	51.9	-8.81
CGACTGCGGAAACGCTCG (((..(((....))))))	32.7	-12.5
GGGAACGGAAACATTCCC (((((.(....).)))))	39.4	-32.6
GCCAGGCGAAAGCCAAGC ((..(((....)))..))	44.8	-13.3
GTGCGCGAAAGCGTACAC ((((((....)))..)))	60.5	-11.9
GCTTCGCGAAAGCCACGC ((.(.((....)).).))	27.8	-8.03
GGACGCGAAAGCGTTCC ((((((....))).)))	61.8	-14.1
GGCCCCGAAAGGGTGCC ((((((....))).)))	66.1	-23.3
GCATGCGGAAACGTGTGC (((..((....))..)))	50.4	-37.8
GATCATGCGTATGATC ((((((....))))))	48.3	-39
GCAAAGCGAAAGCGTAGC ((.(.((....)).).))	55.9	-17.1
GCGTGCCCGAAAGGGCGC (((..(((....))))))	55.5	-7.85

Sequence	Tm [1] [°C]	folding enthalpy [2] [kcal/mol]
GCCATTGGAAACGATGGC (((((.(....).)))))	54.1	-45.8
GGGCATCGAAAGATCCC (((.(((....))))))	50.4	-30.4
GTATATGGAAACATATAC (((((((....)))))))	47.9	-42
GGGTAGGGAAACTTACCC (((((.(....).)))))	45.8	-29.5
GTTCCGGAAACGGAAC ((((((....))))))	66.3	-32.4
GGGCAACGAAAGTTCCCC (((.(((....))).)))	47.2	-20.2
GTTGTAGCGAAAGCTAAC (((..(((....))))))	48.1	-23
GATCTATGTTTAGATC ((((((....))))))	43.9	-32.9
GGGACCGAAAGGTCTCCC ((((((....)))..)))	51.9	-11.7
GCAAAGCGAAAGCTGAGC ((..(((....)))..))	55.9	-18.5
GTGGGCGAAAGCCTACAC ((((((....)))..)))	55.1	-11.9
GAGTGGCCGAAAGGCCTC (((..(((....))))))	38.3	-6.93
GCTTTCCGAAAGGATAGC (((.(((....))).)))	51.5	-35.9
GGAGTCGGAAACGACCCC ((.((((....)))).))	54.4	-15.2
GGTCGTGGAAACATGACC ((((.((....)).))))	56.5	-34
GGCTATGGAAACATAGCC (((((((....)))))))	66.1	-37.6
GACTATGGAAACACAGTC ((((.((....)).))))	33	-19.1
GGCTTCGAAAGAAAGGCC ((((((....)))..)))	43.4	-26
GATCGTGGAAACGCGATC (((((.(....).)))))	55.6	-39.9
GTAAATCGAAAGATGTAC (((.(((....))).)))	34.4	-23.1
GATCACGAGGGTGATC ((((((....))))))	54.6	-38.1
GTAGAGGCGAAAGCCTAC (((..(((....))))))	38	-8.81
GAAAACCGAAAGGTATTC (((.(((....))).)))	37.5	-23.5
